Screening data deposited in PubChem by The Scripps Research Institute Molecular Screening Center.
CHRM4 antagonist: blocks acetylcholine activation of human M4 receptor; AID 624125; CHO-hM4 cells, ACh EC80, Fluo-8 calcium fluorescence; 0.73% of 360,000 active; P08173; inhibition, % at 3 µM;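 active means inhibition above its plate's cutoff, the mean inhibition of sample wells plus 3 SD, cut at about 27% in these data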
Target sequence (P08173 whole entry, looked up): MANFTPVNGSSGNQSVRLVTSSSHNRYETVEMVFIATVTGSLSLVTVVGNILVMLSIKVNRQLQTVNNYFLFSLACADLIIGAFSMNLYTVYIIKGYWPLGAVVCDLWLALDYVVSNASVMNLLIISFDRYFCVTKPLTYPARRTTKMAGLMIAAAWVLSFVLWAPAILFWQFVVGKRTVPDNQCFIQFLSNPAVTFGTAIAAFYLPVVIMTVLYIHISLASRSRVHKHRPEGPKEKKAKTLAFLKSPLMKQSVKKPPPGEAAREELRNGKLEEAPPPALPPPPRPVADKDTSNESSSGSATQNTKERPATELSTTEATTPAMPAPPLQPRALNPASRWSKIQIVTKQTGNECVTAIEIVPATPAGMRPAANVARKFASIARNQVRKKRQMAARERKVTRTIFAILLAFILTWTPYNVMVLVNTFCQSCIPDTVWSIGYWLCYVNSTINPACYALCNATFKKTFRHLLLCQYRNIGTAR
M4 PAM: positive allosteric modulators of human muscarinic M4 receptor; P08173; CHO-K1 hM4/Gqi5, Fluo-8 calcium fluorescence, ACh EC20; 0% = ACh EC20, 100% = maximal ACh; 0.4% of 360,000 active; activation, % at 3 µM; AID 624126;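 active means activation above its plate's cutoff, the mean activation of sample wells plus 3 SD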
CHRM5 antagonist: CHRM5 antagonism in calcium assay; CHO-hM5 cells, Fluo-8 calcium fluorescence, ACh EC80; inhibition, % at 3 µM; 0.59% of 360,000 active;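 active means inhibition above a per-plate cutoff, the mean of that plate's test compounds plus 3 SD, cut at about 27% in these data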
CHRM4 agonist: CHRM4 agonism in calcium assay; P08173; CHO-K1 hM4/Gqi5, Fluo-8 calcium fluorescence; vehicle 0%, full acetylcholine response 100%; activation, % at 3 µM; 0.14% of 360,000 active; AID 624127;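 active means activation above the run mean over all test wells plus 3 SD, cut at about 32% in these data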;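 further: peak over basal fluorescence ratio per well then scaled between controls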
M5 ag: CHRM5 agonism in calcium assay; P08912; CHO-K1 hM5 cells, Fluo-8 calcium fluorescence; 0% DMSO wells, 100% maximal acetylcholine response; activation, % at 3 µM; 0.19% of 360,000 active;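 active means activation above the run's mean over test compounds plus 3 SD, cut at about 23% in these data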;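 further: signal is peak over basal fluorescence ratio across the kinetic read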
M5 PAM: potentiates acetylcholine response at human M5 receptor; 0.3% of 360,000 active; activation, % at 3 µM; CHO-K1 hM5, Fluo-8 calcium, ACh EC20 PAM; 0% = ACh EC20, 100% = ACh EC100;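 active means activation above the run cutoff, the mean activation of all test compounds plus 3 SD, cut at about 18% in these data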
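system = human M5 receptor in CHO-K1 cells | compound = one concentration, 3 µM final (nominal) | schedule = Post-acetylcholine fluorescence recording 140 s | signal = Fluo-8 calcium dye fluorescence, kinetic read | benchmarks = low control EC20 acetylcholine (0%), high control EC100 acetylcholine (100%) | repeats = singlicate, one well per test compound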
A number is an active result; 0 = inactive; ! = not active in a repeat. Most compounds without a hit are left out; they make up all but 1.8% or so of the library.

SMILES	CHRM4 antagonist	M4 PAM	CHRM5 antagonist	CHRM4 agonist	M5 ag	M5 PAM
O=C(NCCC1CCCCN1S(=O)(=O)c1cccs1)C(=O)Nc1cccc(F)c1 (centres undefined)	0	0	0	0	0	0
N#Cc1ccc[n+](CC(=O)c2ccc(Cl)cc2)c1	0	0	0	0	0	22.8
CCOC(=O)c1sc(NC(=O)CSc2nc(C)cc(C)n2)c(C#N)c1C	0	0	0	0	0	0
Cn1c(=O)[nH]c(=O)c2c1nc(Br)n2CCCO	0	0	0	0	0	22
Cc1cccc(NC(=S)NN2CCN(C)CC2)c1C	0	0	0	0	0	0
O=C(Nc1ccc(Cl)cc1)C(Cl)C(=O)c1ccccc1 (centres undefined)	26	0	0	0	0	0
CNC(C)C(=O)NC(C(=O)NC(C)C(=O)Nc1cccc2ccccc12)C(C)C (centres undefined)	0	18.4	0	0	0	0
CC1CN(C(=O)COc2ccc3c(-c4ccccc4)cc(=O)oc3c2)CC(C)O1 (centres undefined)	0	0	0	0	0	0
Cc1c(C(=O)NCCC#N)sc(=O)n1Cc1ccccc1F	0	0	0	0	0	0
CCC1CCCCN1C(=O)CSc1nc2ncccc2[nH]1 (centres undefined)	0	0	0	0	0	0
CC(C)CN(Cc1c(O)ccc2c3c(c(=O)oc12)CCC3)CC(C)C	28.1	0	0	0	0	0
O=C(COC(=O)CCN=C1NS(=O)(=O)c2ccccc21)NNC(=O)c1ccc(Cl)cc1	0	0	0	0	0	0
Cc1ccccc1OCc1n(CC(=O)OC2CC(C)CCC2C(C)C)c2ccccc2[n+]1C (centres undefined)	34.9	0	44.1!	0	0	0
CN(C(=O)CSc1nnc(COc2ccccc2F)n1N)C1CCS(=O)(=O)C1 (centres undefined)	0	0	0	0	0	0
COc1ccccc1NC(=O)COC(=O)c1c(C)nn(-c2ccccc2)c1C	0	0	0	0	0	0
O=C(COC(=O)c1ccco1)NCCNC(=O)COC(=O)c1ccco1	0	18.9	0	0	0	0
CCC(=O)NCCn1ccc2ccccc21	0	0	0	0	0	0
COc1cc(OC)c(OC)cc1CN1CCN(Cc2ccc(C(F)(F)F)cc2)CC1	0	0	0	0	0	22.2
O=C(c1ccc(COc2ccc(Cl)cc2Cl)o1)N1CCCC1	0	0	0	0	0	0
COc1cc(NC(=O)c2cccc3c(-c4cnn(C)c4)coc23)cc(OC)c1OC	0	0	0	0	0	0
C/C(=N\Nc1nnc(-c2ccccc2)c(-c2ccccc2)n1)c1cccc([N+](=O)[O-])c1	0	0	0	0	0	0
O=C1NC(=S)NC1=Cc1ccccc1O	0	0	31	134	110	0
O=C(C=Cc1ccccn1)c1ccccc1O	0	0	0	0	0	0
CC(=O)OCCn1c2nc(=O)[nH]c(=O)c-2nc2cc(C)c(C)cc21	37.4	0	42.0	229.5	417.5	0
COc1ccc(CNCC(O)(c2ccccc2)c2ccc(Cl)cc2)cc1 (centres undefined)	28.2	0	0	0	0	0
SMILES	CHRM4 antagonist	M4 PAM	CHRM5 antagonist	CHRM4 agonist	M5 ag	M5 PAM
O=[N+]([O-])c1ccc(O)c(/C=N/n2cnnc2)c1	0	0	0	0	0	0
Cc1c2c(nc3c(C(=O)NC4CC4)cnn13)CCCC2	0	0	0	0	0	0
N#CC1=C(SCC(=O)NC23CC4CC(CC(C4)C2)C3)NC(=O)C(C#N)C12CCCCC2 (centres undefined)	0	0	29	0	0	0
Cc1nc2cc(NC(=O)N3CCN(c4ccccn4)CC3)ccc2o1	0	0	0	0	0	0
CSCCC(NC(=O)c1ccccc1Br)C(=O)NNC(=O)c1ccco1 (centres undefined)	0	0	0	0	0	0
Cc1ccc(-n2nnnc2Sc2ccc(S(=O)(=O)NCCN(C)C)cc2[N+](=O)[O-])cc1	34	0	0	0	0	0
O=[N+]([O-])c1cccc(/C=N/Nc2nnc(-c3ccccc3)c(-c3ccccc3)n2)c1	0	34	0	0	0	0
Cc1csc(NC(=O)c2cc(-c3ccccc3)nc3ccccc23)n1	0	0	28	0	0	0
CC(Oc1ccc(F)cc1)c1ccnc2nc(/N=C/N(C)C)nn12 (centres undefined)	0	0	0	0	0	0
O=S(=O)(NCc1ccco1)c1ccc(Cl)nc1	0	0	0	0	0	0
Cc1ccc(C(=O)OCC(=O)NC(C)c2ccccc2)cc1C (centres undefined)	0	0	0	0	0	0
N#C/C(=C\Nc1ccc2cn[nH]c2c1)c1nc(-c2ccccc2)cs1	0	0	0	0	0	0
CCN(CC(=O)Nc1ccc(NC(C)=O)cc1)C(=O)C1(c2ccccc2)CC1	0	0	0	0	0	0
C#CC(=O)CC1(CN(Cc2ccccc2)C(=O)OC(C)(C)C)CCCCC1	32.0	0	0	0	0	0
CSc1ccc(/C=N/NC(=O)CN2CCN(Cc3ccccc3Cl)CC2)cc1	0	0	0	0	0	0
CC(C)N(CC#CC(O)(c1ccccc1)c1ccccc1)CCO	42	0	42	0	0	0
Cc1ccc(C(=O)NCc2ccccn2)cc1S(=O)(=O)N1CCOCC1	0	0	0	0	0	0
CCc1c(O)nc(SCC(=O)Nc2ccc(OC)cc2)n(C2CCCCC2)c1=O	0	0	0	0	0	0
O=C(CC1CCCCC1)NCc1ccccn1	0	0	0	0	0	0
Cc1ccc([N+](=O)[O-])cc1S(=O)(=O)NCCc1c(C)[nH]c2c(C)cccc12	28	0	0	0	0	0
c1ccc(-c2csc3ncnc(NCc4ccccn4)c23)cc1	0	0	0	0	0	0
CCNC(=O)C1(C)CCCN(C(=O)c2ccnc(Cl)c2)C1 (centres undefined)	0	0	0	0	0	0
CC(C)(CC(=O)N1CCN(c2ccc(Cl)cc2)CC1)CC1=NS(=O)(=O)c2ccccc2N1	26	0	28	0	0	0
COc1cc(/C=C2\SC(=S)N(NC(=O)c3cccc(O)c3)C2=O)ccc1O	0	0	0	36.1	0	0
